Results published in ChEMBL document CHEMBL5150021, “Identification of 5-(Aryl/Heteroaryl)amino-4-quinolones as Potent Membrane-Disrupting Agents to Combat Antibiotic-Resistant Gram-Positive Bacteria” (J Med Chem, 2022).
≈ marks a conversion by molar mass, not a printed value.

Columns and labels:
Staphylococcus aureus = assay: Antibacterial activity against methicillin resistant Staphylococcus aureus FPR3757 assessed as inhibition of bacterial growth incubated for 24 hrs by CLSI based method; assay type: functional; conditions: read-out: MIC100
In short: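 It was mixed 1:1 with twofold serial compound dilutions and incubated stationary at 37 °C for 24 h. MIC was the lowest concentration giving complete inhibition of observable growth, with an oxacillin control.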

Erythrocyte = assay: Hemolytic activity in sheep erythrocytes at 32 ug/ml incubated for 1 hr; assay type: toxicity, cell-based, Ovis aries; conditions: dose 32 µg/ml
In short: (§1)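 4% sheep erythrocytes mixed 1:1 with twofold serial compound dilutions in PBS, incubated stationary 1 h at 37 °C, then centrifuged at 500g for 5 min. Supernatant A540 is measured and percent hemolysis is calculated relative to DMSO vehicle (0%) and Triton X-100 (100%). Triplicate, mean ± SD.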

[1] = Cytotoxicity against sheep erythrocytes assessed as reduction in cell viability; assay type: toxicity, cell-based, Ovis aries, Erythrocyte; in short: as §1
[2] = Therapeutic index, ratio of CC50 for Cytotoxicity against sheep erythrocytes to MIC for antibacterial activity against methicillin resistant Staphylococcus aureus FPR3757; assay type: toxicity
In short: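 Ratio of erythrocyte CC50 to MRSA FPR3757 MIC. For hemolysis, 4% washed sheep erythrocytes were mixed 1:1 with twofold compound dilutions in PBS and incubated 1 h at 37 °C. Supernatant A540 was read after centrifugation and normalized between DMSO and Triton X-100 (100% lysis). Triplicates. Highest concentration tested: 32 μg/mL.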

Row | SMILES | MIC (Staphylococcus aureus) [µg/mL] | Activity (Erythrocyte) | CC50 [1] [µg/mL] | selectivity ratio [2]
1 | Fc1cc2nc(C(F)(F)F)cc(Nc3ccc(C(F)(F)F)cn3)c2cc1F | 0.25 (≈ 0.636 µM) | Toxic |  | 
2 | O=c1cc(C(F)(F)F)[nH]c2cc(C(F)(F)F)cc(Nc3ccc(Cl)c(Cl)c3)c12 | < 0.0625 | Non-Toxic | > 32 | > 500
3 | Fc1ccc2c(Nc3ccc(C(F)(F)F)cn3)cc(C(F)(F)F)nc2c1 | 1 (≈ 2.66 µM) | Non-Toxic |  | 
